Screens deposited in PubChem by The Scripps Research Institute Molecular Screening Center.
CHRM4 antagonist: CHRM4 antagonism in calcium assay. P08173. CHO-hM4 cells, ACh EC80, Fluo-8 calcium fluorescence. inhibition, % at 3 µM. 0.73% of 360,000 active. AID 624125;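 active means inhibition above its plate's cutoff, the mean inhibition of sample wells plus 3 SD, cut at about 27% in these data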
TAAR1 antagonist: human TAAR1 antagonism; Q96RJ0; inhibition, % at 3 µM; 1.5% of 360,000 active; CHO RD-HGA16 TAAR1, Fluo-8 calcium fluorescence, antagonist;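 active means inhibition above a per-plate cutoff, the mean inhibition of test compounds on that plate plus 3 SD, cut at about 49% in these data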
Target sequence (Q96RJ0 whole entry, looked up): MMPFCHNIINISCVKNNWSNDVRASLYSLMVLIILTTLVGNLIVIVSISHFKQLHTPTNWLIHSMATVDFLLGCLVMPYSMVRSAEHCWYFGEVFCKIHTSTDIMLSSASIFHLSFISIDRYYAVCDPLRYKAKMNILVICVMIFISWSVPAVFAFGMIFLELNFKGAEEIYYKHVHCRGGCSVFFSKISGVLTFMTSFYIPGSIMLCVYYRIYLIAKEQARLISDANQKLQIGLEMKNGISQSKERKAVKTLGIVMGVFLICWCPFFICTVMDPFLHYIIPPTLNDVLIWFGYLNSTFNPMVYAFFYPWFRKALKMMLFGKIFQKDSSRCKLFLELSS
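Test system: hTAAR1-expressing CHO RD-HGA16 cells, Gα16-coupled; Probe or stimulus: EC80 β-phenethylamine stimulus; Compound dosing: single nominal final test compound concentration of 3 µM; Timing: 140 s kinetic read after compound, 140 s after agonist; Signal: Fluo-8 calcium-sensitive fluorescence; Measure: % inhibition of agonist calcium response; Controls: DMSO and EC80 PEA controls.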
CHRM4 agonist: agonists of human muscarinic M4 receptor (CHRM4) | activation, % at 3 µM | AID 624127 | CHO-K1 hM4/Gqi5, Fluo-8 calcium fluorescence; vehicle 0%, full acetylcholine response 100% | 0.14% of 360,000 active;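 active means activation above the run mean over all test wells plus 3 SD, cut at about 32% in these data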;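 further: peak over basal fluorescence ratio per well then scaled between controls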
TAAR1 agonist: agonists of human TAAR1; CHO RD-HGA16 TAAR1, Fluo-8 calcium fluorescence; vehicle wells 0%, saturating PEA agonist 100%; activation, % at 3 µM; 0.99% of 360,000 active; AID 624467;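 active means activation above the mean activation of all test compounds in the run plus 3 SD, cut at about 38% in these data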
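System: CHO RD-HGA16 cells carrying human TAAR1 plus Gα16; Incubation: 17-24 h seeding, 75 min 37 °C dye, 30 min RT; Measured by: Fluo-8 fluorescence, 5 s baseline then 140 s kinetic read; Control set: DMSO and PEA EC100; Replication: single well for each compound.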
M4 PAM: potentiates acetylcholine response at human M4 receptor; 0.4% of 360,000 active; P08173; CHO-K1 hM4/Gqi5, Fluo-8 calcium fluorescence, ACh EC20; 0% = ACh EC20, 100% = maximal ACh; activation, % at 3 µM; AID 624126;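 active means activation above its plate's cutoff, the mean activation of sample wells plus 3 SD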
Numbers stand for hits; - = inactive; . = no result given. This is a sample that favours compounds with a hit; in the whole collection about 3% have one here.

SMILES	CHRM4 antagonist	TAAR1 antagonist	CHRM4 agonist	TAAR1 agonist	M4 PAM
NC(Cc1ccc(C(F)(F)F)cc1)c1csc(Nc2ccccn2)n1 (configuration not stated)	-	-	41	46	-
Cc1cccc(C)c1OCC(=O)N(Cc1ccco1)C1CCS(=O)(=O)C1 (configuration not stated)	-	.	32	.	-
O=C(O)c1cccc(Cn2c(Cl)c(/C=N/NC(=O)c3cccc(O)c3)sc2=O)c1	33.1	-	-	-	-
CCOc1cc(-c2nc3ccccn3c2NCC2CCCO2)ccc1O (configuration not stated)	29.7	56.9	-	-	-
O=C(CC1Oc2ccccc2NC1=O)NCCc1ccccc1 (configuration not stated)	-	-	-	65.9	-
O=C(O)CCc1ccc(S(=O)(=O)NCCc2ccccc2)cc1	-	-	-	37.5	-
C=CCC[C@H](Cc1ccc(F)cc1)C(=O)OC[C@H](Cc1c[nH]c2ccccc12)NC(=O)[C@H](CC=C)CC(=O)N(CCO)Cc1ccccc1	-	-	-	-	-
CN1C2CC(OC(=O)C(CO)c3ccccc3)CC1C1OC12 (configuration not stated)	98.9	-	-	-	-
O=S1(=O)N[C@H](Cc2ccccc2)COc2cc(N3CCOCC3)ccc21	.	-	.	-	.
CCN1CCCC1CN(Cc1cc2c(C)cc(C)cc2[nH]c1=O)C(=O)NC1CCCCC1 (configuration not stated)	35.6	-	-	-	-
Cc1ncsc1CCOC(=O)c1ccc(Cl)cc1	-	-	-	-	23.9
Cc1ccc(CCNC(=O)CC2Oc3ccc(C)cc3NC2=O)cc1 (configuration not stated)	-	-	-	-	-
OCCN(CC#CC(O)(c1ccccc1)c1ccccc1)CCO	-	-	-	-	-
CC(=O)Nc1ccc(NC(=S)NC(=O)C2CC2)cc1	-	-	-	-	25
Cc1cc(C)cc(-c2nnc(SCC(=O)NCC3CCCO3)o2)c1 (configuration not stated)	-	-	-	-	23.0
CC(=O)NC(c1ccc(F)c(F)c1)c1nc(-c2ccc3c(c2)OCO3)cs1 (configuration not stated)	-	-	-	-	-
CCOC(=O)CC(NC(=O)Cn1nnc(-c2ccccc2Cl)n1)c1ccc(OC)cc1 (configuration not stated)	-	-	-	45.8	-
COc1ccc(NS(=O)(=O)c2cccc(C(=O)OCC(=O)Nc3cc(C)on3)c2)cc1	-	-	-	-	-
COc1ccc(-c2nnc3n2N=C(C)CS3)cc1	-	-	-	-	-
O=C1c2ccccc2C(Nc2ccc3c(c2)OCCO3)N1c1ccccn1 (configuration not stated)	-	-	-	-	-
CCOC(=O)C1=C(C(=O)OCC)C2N(Cc3ccc(C#N)cc3)c3ccccc3[C@@]23C[C@@H](C(=O)OC)N(S(=O)(=O)c2ccc(OC)cc2)C3=N1 (some centres not stated)	.	-	.	-	.
OCCN1CCN(CC/C=C2/c3ccccc3CSc3ccccc32)CC1	-	-	-	-	-
Cc1ccc(C)c(N2CCN(C(=O)C3CCCN(S(=O)(=O)c4c(C)noc4C)C3)CC2)c1 (configuration not stated)	-	52.5	-	-	-
O=C(N/N=C/c1sc(N2CCOCC2)nc1-c1ccccc1)c1ccc(O)cc1	-	-	-	-	-
NC(COCc1ccccc1)c1csc(Nc2ccc(C(=O)c3ccccc3)cc2)n1 (configuration not stated)	-	-	-	50	-
